S100A4 inh HTS: inhibitors of S100A4-myosin IIA peptide binding, primary screen, biochemical, fluorescence polarization, TAMRA-MyoIIA peptide; Protein S100-A4 (Homo sapiens), P26447; inhibition, % at 10.7 µM; 360,000 compounds, 0.14% hits; AID 652163, 2013;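 active = mean inhibition of at least 70% across replicates, with every replicate also reaching that level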
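Material: S100A4 monomer (human). Medium: Calcium-containing HEPES buffer, pH 7.2. Probe or stimulus: labelled myosin peptide probe, 5 nM. Compound dosing: one concentration per compound. Timing: polarization read 5 min after assay mix addition, stable 5–60 min. Benchmarks: DMSO as neutral control, TFP as positive control.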
ARNT TACC3 PPI: disruptors of ARNT/TACC3 protein interaction, primary screen, biochemical, AlphaScreen, single concentration; Transforming acidic coiled-coil-containing protein 3 (Homo sapiens), Q9Y6A5; AlphaScreen His-ARNT PAS-B/GST-TACC3 binding, luminescence; TACC3 fragment carries E629A point mutation; inhibition, % at 9.99 µM; 390,000 compounds, 0.66% hits; AID 623870, 2012;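 active = mean inhibition of replicates at least 50% and at least half of replicates each reaching 50%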;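 note: 0% = complete ARNT plus TACC3 wells and 100% = ARNT alone without TACC3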
rRNA inh HTS: reduced GFP signal of wild-type E. coli, primary screen, bacterial rRNA inhibitor project, GFP/RFP fluorescence, OD600, single point. E. coli WT GFP vs humanized-ribosome RFP mutants, 24 h; hits give low values; DMSO median 0, no signal -100. GFP signal change (wild-type ribosome), % (concentration not given with the values). 350,000 compounds, 1.6% hits. AID 720706, 2013;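 active = significant combined selectivity score with lowered wild-type GFP, culture density cut under 30%, mutant RFP and density less affected; inactive = any of these conditions unmet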
PGC1a acetyl inh: inhibitors of PGC1a acetylation signal, primary screen, cell-based, U2OS, AlphaScreen, inhibitor mode. AlphaScreen anti-acetyl-lysine; with virally co-expressed GCN5 acetyltransferase. inhibition, % at 15.6 µM. 350,000 compounds, 0.17% hits;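 active = every replicate shows inhibition of at least 40%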;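 note: 0% = neutral control wells and 100% = positive control wells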
Casp6 inh: human caspase-6 inhibitors, primary screen, biochemical, VEID-R110 fluorescence, single point, set 2. P55212. purified caspase-6, Z-VEID-R110 cleavage fluorescence. inhibition, % at 12.5 µM. 350,000 compounds, 0.53% hits;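 active = mean inhibition across replicates at least about 35%, with every replicate also reaching that limit, limit read from the data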;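 note: 0% = median of neutral control wells and 100% = no fluorescence left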
ERAP1 inh: human ERAP1 aminopeptidase inhibitors, primary screen, biochemical, single point, plate reader | Endoplasmic reticulum aminopeptidase 1 (Homo sapiens), Q9NZ08 | AID 652197, 2013 | inhibition, % at 10.7 µM | 340,000 compounds, 0.15% hits | recombinant ERAP1, Leu-AMC fluorescence, 60 min;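 active = mean replicate inhibition of at least 30%, or all replicates individually reaching that 30% level; inactive = mean below 30% and not every replicate reaching it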;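 note: 0% = neutral control wells and 100% = L-leucinethiol positive control wells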
Target sequence (Q9NZ08 whole entry, looked up): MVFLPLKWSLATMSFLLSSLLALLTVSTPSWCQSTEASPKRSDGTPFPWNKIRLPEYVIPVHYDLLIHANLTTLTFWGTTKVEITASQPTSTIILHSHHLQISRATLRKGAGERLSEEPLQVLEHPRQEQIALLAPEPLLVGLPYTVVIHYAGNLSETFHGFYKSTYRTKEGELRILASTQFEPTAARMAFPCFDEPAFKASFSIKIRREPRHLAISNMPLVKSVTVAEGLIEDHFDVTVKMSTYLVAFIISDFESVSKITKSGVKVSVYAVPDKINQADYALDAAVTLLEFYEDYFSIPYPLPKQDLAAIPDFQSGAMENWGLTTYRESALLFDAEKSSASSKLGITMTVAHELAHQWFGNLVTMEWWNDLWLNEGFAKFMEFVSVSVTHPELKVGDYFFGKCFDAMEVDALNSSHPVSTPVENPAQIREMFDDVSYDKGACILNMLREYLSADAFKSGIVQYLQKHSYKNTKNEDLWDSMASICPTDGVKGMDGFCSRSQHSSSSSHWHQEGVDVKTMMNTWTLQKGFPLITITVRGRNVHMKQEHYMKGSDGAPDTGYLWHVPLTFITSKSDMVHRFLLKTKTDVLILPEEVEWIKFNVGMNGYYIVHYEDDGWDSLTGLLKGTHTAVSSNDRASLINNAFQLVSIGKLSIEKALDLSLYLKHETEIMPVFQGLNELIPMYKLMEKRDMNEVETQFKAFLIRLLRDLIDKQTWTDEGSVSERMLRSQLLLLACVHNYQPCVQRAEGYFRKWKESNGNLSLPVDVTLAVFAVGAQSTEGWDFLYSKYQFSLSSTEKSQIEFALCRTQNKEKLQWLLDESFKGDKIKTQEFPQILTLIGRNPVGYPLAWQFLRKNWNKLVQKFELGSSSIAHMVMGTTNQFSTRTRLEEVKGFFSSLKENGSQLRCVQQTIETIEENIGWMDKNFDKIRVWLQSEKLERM
The depositor's hits bear a star; . = not tested or not shown; + = active, no number. The list is not random: actives were taken first. Their share in the collection is about 2.4%.

SMILES	S100A4 inh HTS	ARNT TACC3 PPI	rRNA inh HTS	PGC1a acetyl inh	Casp6 inh	ERAP1 inh
C[C@H]1CN([C@@H](C)CO)C(=O)c2cccc(NS(=O)(=O)c3ccc(Cl)cc3)c2O[C@@H]1CN(C)S(=O)(=O)c1cn(C)cn1	.	.	-2	3	.	.
Cc1ccc(OCCC(=O)OCC(=O)NCCc2ccccc2)cc1	-2	1	-22*	.	-2	5
Nc1nc(NCc2ccco2)nc(Nc2ccc(F)cc2)c1[N+](=O)[O-]	-3	0	7	1	3	.
CN1CCN(C(=O)C[C@H]2CC[C@@H]3[C@H](COC[C@@H](O)CN3C(=O)Nc3ccc(F)cc3)O2)CC1	13	-2	4	3	0	2
CN1C(=O)/C(=C/c2ccccc2OCc2ccc(F)cc2)N(C)C1=S	0	1	-8	-7	0	3
CC(C)OP(=O)(c1ccc(N(C)C)cc1)C(Nc1ccccc1)c1ccccc1 (stereo not drawn)	-1	6	-27*	-10	5	-2
O=C1CCc2ccccc2O1	-15	-5	5	5	1	0
COc1cccc(S(=O)(=O)N(C)C[C@@H]2OCc3cn(nn3)CCCC(=O)N([C@H](C)CO)C[C@@H]2C)c1	.	.	-1	0	.	.
Nc1nonc1-n1nnc(C(=O)N/N=C/c2ccc(OCc3ccccc3)cc2)c1COc1ccc(F)cc1	1	-7	8	5	-1	.
O=C1OC(c2ccccc2)=N/C1=C\C=C\c1ccco1	-6	-3	21	9	56*	1
CCOC(=O)c1c(NC(=O)c2c(Br)cnn2C)c(C#N)nn1-c1ccccc1	-7	2	-29*	-3	.	-6
CCCNC(=S)Nc1ccc2nc(-c3ccccn3)c(-c3ccccn3)nc2c1	.	57*	.	.	.	.
O=C(C[C@H]1CC[C@@H]2[C@H](COC[C@@H](O)CN2Cc2cc(F)ccc2F)O1)NCc1ccc(Cl)cc1	8	5	1	-2	1	3
CN1C(=O)c2cc(NC(=O)c3cccc(F)c3)ccc2OC[C@@H]2O[C@H](CC(=O)Nc3ccccc3)CC[C@H]21	-3	5	-2	-1	-1	-1
CO[C@H]1CN(C)C(=O)c2ccc(NS(=O)(=O)c3ccc(Cl)cc3)cc2OC[C@@H](C)N(C)C[C@H]1C	0	-6	-1	7	-3	-3
C[C@H](CO)N1C[C@H](C)[C@@H](CN(C)S(=O)(=O)c2cccs2)Oc2ccc(NC(=O)CCN3CCOCC3)cc2CC1=O	2	.	0	2	-1	-3
N/C(=N\NC(=O)Nc1ccc(Cl)cc1)c1ccccn1	7	66*	5	1	-3	1
CO[C@H]1CN(C)C(=O)c2cc(NS(C)(=O)=O)ccc2OC[C@H](C)N(Cc2cccnc2)C[C@@H]1C	.	.	2	13	.	.
C[C@@H]1CCCCO[C@H](CN(C)S(=O)(=O)c2cccs2)[C@@H](C)CN([C@@H](C)CO)C(=O)c2cc(NS(C)(=O)=O)ccc2O1	0	+	-2	4	-2	-6
Cc1ccc(-c2csc(NCCn3c(-c4ccncc4)nc4ccccc43)n2)cc1	-3	.	-21*	-16	-1	-2
